{"data": "Results pooled from the literature", "Short transient receptor potential channel 5": "Short transient receptor potential channel 5 (Mus musculus, UniProt Q9QX29)", "Htr2a": "5-hydroxytryptamine receptor 2A (Htr2a, Mus musculus, UniProt P35363)", "note": "Lines come from different studies, so protocols differ."}
{"SMILES": "CC(=O)c1c(C)c2cnc(Nc3ccc(C4CCN(CCS(C)(=O)=O)CC4)cn3)nc2n(C2CCCC2)c1=O", "target": "Cytochrome P450 1A2 (CYP1A2, Homo sapiens, UniProt P05177)", "assay": "enzyme activity, inhibitor", "system": "human, liver microsomes", "endpoint": "IC50", "result": "> 10 µM"}
{"SMILES": "CNCCCN1c2ccccc2CCc2ccccc21", "target": "Short transient receptor potential channel 5", "assay": "ion current, inhibitor, patch clamp", "endpoint": "IC50", "result": "10.3 µM"}
{"SMILES": "COc1cc2c(cc1OC)CN(CCc1ccc(NC(=O)c3cccc4c(=O)c5cccc(OC)c5[nH]c34)cc1)CC2", "target": "Beta-3 adrenergic receptor (ADRB3, Homo sapiens, UniProt P13945)", "assay": "cell-free assay", "endpoint": "Ki", "result": "> 10 µM"}
{"SMILES": "Cc1ccc(OCC(=O)N[C@@H](Cc2c[nH]c3ccccc23)C(=O)OC(C)C)cc1", "target": "Cytochrome P450 3A4 (CYP3A4, Homo sapiens, UniProt P08684)", "assay": "enzyme activity, inhibitor", "system": "human, liver microsomes", "setting": "30 min, midazolam probe", "endpoint": "IC50", "result": "> 50 µM"}
{"SMILES": "COc1cc(CCNC(C)c2ccccc2O)c(OC)cc1Br (centres unmarked)", "target": "Htr2a", "assay": "G protein activation, agonist, BRET", "endpoint": "EC50", "result": "0.00094 µM"}
{"SMILES": "CN(C)CCCN1c2ccccc2CCc2ccccc21", "target": "Short transient receptor potential channel 5", "assay": "ion current, inhibitor, patch clamp", "endpoint": "IC50", "result": "11.7 µM"}
{"SMILES": "CN1CC[C@@]2(C)c3cc(OC(=O)Nc4ccccc4)ccc3N(C)[C@@H]12", "target": "Aldehyde dehydrogenase, mitochondrial (ALDH2, Homo sapiens, UniProt P05091)", "assay": "enzyme activity, inhibitor, fluorescence", "endpoint": "IC50", "result": "< 10 µM"}
{"SMILES": "COc1cc(CCN)c(OC)cc1C#N", "target": "Htr2a", "assay": "G protein activation, agonist, BRET", "endpoint": "EC50", "result": "0.32 µM"}
